# PREPL inhibitor = PREPL enzyme inhibitors, primary screen, biochemical, fluorescence polarization; Prolyl endopeptidase-like (Homo sapiens), Q4J6C6; recombinant PREPL, fluorescence polarization activity-based probe; inhibition, % at 5.96 µM; actives 0.68% (n = 320,000); in the data active = inhibition above about 43%;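 note: 0% = enzyme with DMSO and 100% = wells lacking enzyme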
# Target sequence (Q4J6C6 whole entry, looked up): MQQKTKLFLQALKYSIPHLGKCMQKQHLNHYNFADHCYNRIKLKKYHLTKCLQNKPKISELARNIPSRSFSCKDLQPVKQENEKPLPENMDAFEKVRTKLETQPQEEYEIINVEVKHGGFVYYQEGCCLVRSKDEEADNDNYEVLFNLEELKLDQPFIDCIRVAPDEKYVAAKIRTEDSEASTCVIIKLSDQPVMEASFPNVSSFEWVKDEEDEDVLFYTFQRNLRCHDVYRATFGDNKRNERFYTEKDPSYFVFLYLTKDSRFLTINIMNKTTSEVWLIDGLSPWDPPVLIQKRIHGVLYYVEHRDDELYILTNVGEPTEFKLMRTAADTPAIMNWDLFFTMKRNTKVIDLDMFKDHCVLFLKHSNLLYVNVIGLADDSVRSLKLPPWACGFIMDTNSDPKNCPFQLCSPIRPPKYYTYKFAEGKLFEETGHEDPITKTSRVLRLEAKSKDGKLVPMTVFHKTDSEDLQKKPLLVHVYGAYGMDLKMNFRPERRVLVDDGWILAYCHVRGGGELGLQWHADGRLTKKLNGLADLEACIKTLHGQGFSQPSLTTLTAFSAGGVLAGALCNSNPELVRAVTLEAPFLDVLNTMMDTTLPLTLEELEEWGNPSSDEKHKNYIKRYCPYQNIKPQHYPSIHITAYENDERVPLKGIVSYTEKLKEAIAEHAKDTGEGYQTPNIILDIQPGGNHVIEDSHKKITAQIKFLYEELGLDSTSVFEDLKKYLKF
# ALR inh = inhibitors of human ALR sulfhydryl oxidase, primary screen, biochemical, H2O2 detection, HRP-luminol luminescence, single point | purified ALR, DTT oxidation | FAD-linked sulfhydryl oxidase ALR (Homo sapiens), P55789 | AID 485317, 2010 | inhibition, % (test concentration not listed) | actives 3.8% (n = 290,000);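 active = mean replicate inhibition above about 79%, with every replicate also reaching it, limit read from the data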
# UBC13 inh = UBC13 polyubiquitin chain formation inhibitors, primary screen, biochemical, TR-FRET, uHTS | Ubiquitin-conjugating enzyme E2 N (Homo sapiens), P61088 | inhibition, % at 20 µM | actives 0.47% (n = 330,000); in the data active = inhibition above about 45%, passing the limit was not always enough
# Rin1 Abl inh = inhibitors of Rin1-Abl protein binding, primary screen, biochemical, TR-FRET. actives 0.4% (n = 360,000). inhibition, % at 7.35 µM. Tyrosine-protein kinase ABL1 (Homo sapiens) + Ras and Rab interactor 1 (Homo sapiens), …; in the data active = inhibition above about 5%, passing the limit was not always enough
# RBBP9 inh = human RBBP9 inhibitors, primary screen, biochemical, fluorescence polarization, FP-Rh probe, HTS; Serine hydrolase RBBP9 (Homo sapiens), O75884; recombinant RBBP9; inhibition, % at 7.94 µM; actives 0.2% (n = 220,000);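 active = inhibition above the campaign mean of all tested compounds plus 3 SD, cut at about 14% in these data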;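 note: plate controls were DMSO wells with RBBP9 for no effect and wells lacking RBBP9 protein for full effect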
#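 System: RBBP9 protein | Quantity: 2.5 µM RBBP9 dispensing solution, before mixing | Reagent: FP-Rh probe, 375 nM dispensing solution | Timing: Enzyme-compound preincubation 30 min, then probe labeling 45 min, 25 °C | Measured by: Fluorescence polarization | Read-out: % inhibition | Replication: One well per compound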
# UBC9 SUMO inh = inhibitors of in vitro SUMOylation cascade, primary screen, biochemical, HTRF, uHTS | HTRF SUMOylation assay, SAE1/SAE2 + UBC9 | inhibition, % at 35 µM | actives 0.36% (n = 290,000); in the data active = inhibition above about 50%, passing the limit was not always enough
# Active calls of the source: *; . = no result shown. An excerpt weighted towards active compounds, which were near 4.3% of everything screened.
SMILES,PREPL inhibitor,ALR inh,UBC13 inh,Rin1 Abl inh,RBBP9 inh,UBC9 SUMO inh
O=C1CCCN1CCCNC(=S)Nc1ccc(Nc2ccccc2)cc1,13.1,99.4*,0.4,2.5,-1.5,-0.2
COc1ccccc1-c1nnc(SC(C)C(=O)Nc2ccc(C(N)=O)cc2)o1 (stereo unspecified),0.6,3.3,-2.1,4.1,.,.
COc1cccc(C2Nc3ccccc3NC3=C2C(=O)CC(C)(C)C3)c1 (stereo unspecified),-0.4,98.2*,4.0,-1.3,.,-3.2
CCc1ccc2nc(N(CCCN(C)C)C(=O)c3ccc(S(=O)(=O)N(C)C4CCCCC4)cc3)sc2c1,12.3,-1.4,47.6*,2.2,.,16.6
C/C(=N\NC(=O)COc1ccc(C#N)cc1)c1ccc(N2CCOCC2)cc1,-4.4,99.0*,6.3,-2.3,-10.9,-5.3
O=C(NNc1ccccn1)C(=O)NNS(=O)(=O)c1ccc(Cl)cc1,4.3,98.5*,-25.9,1.0,-5.8,-42.7
CCOC(=O)Cc1csc(NC(=O)CSc2nc(=O)[nH]c3c2CCCC3)n1,-15.3,96.3*,0.4,3.4,.,.
COc1ccc(N2CCN(C(=O)Cc3cccs3)CC2)cc1,14.0,96.8*,5.3,1.4,3.3,13.9
Cn1cc([N+](=O)[O-])c(C(=O)N2CCCCCC2)n1,-1.0,-3.0,0.6,-3.0,.,8.7
CC(=O)Nc1ccc(-c2csc(NC(=O)Cc3cccc(F)c3)n2)cc1,10.3,.,-3.2,-0.5,.,-4.3
O=c1c(-c2c(O)cc(O)c3c(=O)cc(-c4ccc(O)cc4)oc23)c(-c2ccc(O)cc2)oc2cc(O)cc(O)c12,1.1,52.1,-12.0,7.4,.,51.8*
COc1ccc(Cl)cc1-c1n[nH]c(=S)n1C,6.3,89.3*,-4.4,0.5,4.2,-0.2
Cc1ccc2[nH]c3c(N4CCOCC4)ncnc3c2c1,12.5,-20.5,6.5,-1.9,6.6,28.3
C[C@H](N)c1nnc(SCc2ccc(Cl)cc2Cl)o1,12.4,98.7*,10.6,-0.9,6.3,8.8
CCCC1OC(c2cc3c(cc2Cl)OCO3)OCC1CC (stereo unspecified),.,.,.,1.3,.,.
CCOc1ccccc1/C=N/Nc1cc(C)nc2ccc(C)cc12,4.2,17.9,5.1,-3.6,.,-3.1
CC(OC(=O)Cc1n[nH]c(=O)c2ccccc12)C(=O)N(C)c1ccccc1 (stereo unspecified),.,.,.,-0.8,.,.
Cc1cc(N/N=C/c2ccc(N(C)C)cc2)nc(NCc2ccccc2)n1,20.8,29.5,38.4,-2.3,-9.3,-10.3
CC1CCCN(S(=O)(=O)c2ccc(NC(=O)[C@@H]3CCCN3C(=O)c3cccs3)cc2)C1 (stereo partly specified),14.9,1.2,-3.7,-0.5,.,.
COc1ccc(C)cc1NCc1ccc(OC)c(C)c1OC,-4.5,76.8*,-3.7,2.2,.,-7.3
COc1ccc(C2CC(c3ccccc3)=NN2C(=O)CCCC(=O)O)cc1 (stereo unspecified),-3.0,1.1,3.7,2.4,.,2.9
O=C(COc1ccccc1)NCCSCc1ccco1,8.7,81.9*,-5.3,0.8,-2.6,4.1
CCCOC(=O)C(C)n1c(-c2ccccc2)nc2ccccc2c1=O (stereo unspecified),-2.1,91.3*,-1.9,3.6,-0.6,15.5
CC1(C)CC(=O)C2=C(C1)Nc1ccccc1NC2c1ccccc1F (stereo unspecified),-1.7,98.2*,-10.4,0.3,.,0.2
Cc1nnc2n(c1=O)N=C(c1ccc(Cl)cc1)CS2,10.4,99.2*,-2.9,-0.3,7.1,12.3
SMILES,PREPL inhibitor,ALR inh,UBC13 inh,Rin1 Abl inh,RBBP9 inh,UBC9 SUMO inh
CN(C)CCCn1c(=O)n(Cc2ccco2)c(=O)c2c3c(sc21)CCCCC3,20.6,6.0,11.0,1.1,-0.5,16.4
O=C(O)c1cc(S(=O)(=O)N2CCN(C(c3ccccc3)c3ccccc3)CC2)ccc1Cl,-1.4,86.7*,-0.8,3.3,.,12.9
Cc1c(O)ccc2c(CN3CCN(CCO)CC3)cc(=O)oc12,1.3,90.0*,4.1,-1.9,1.5,49.1
CCOC(=O)c1c(NC(=O)CSc2nnc(CNc3ccc(F)cc3)o2)sc(C)c1C,20.3,-4.9,-2.2,2.2,-7.3,2.9
O=C(O)c1cccc(N2C(=O)CSC2c2ccccc2)c1 (stereo unspecified),-3.5,-1.8,-3.4,-1.5,.,-3.4
C=CCn1c(-c2cc(Cl)ccc2OC)n[nH]c1=S,18.7,41.5,-4.9,-1.6,4.0,8.6
COc1ccccc1N1CCN(S(=O)(=O)c2ccccc2)CC1,3.3,97.6*,4.8,1.6,-4.0,-9.8
COc1ccc(Br)cc1C1CC(=O)C(C)C(c2cc(Br)ccc2OC)N1 (stereo unspecified),-15.5,-4.6,-14.4,0.1,.,-15.6
Oc1ccc(-c2csc(Nc3ccccn3)n2)cc1O,7.7,98.4*,-10.2,1.7,.,15.1
O=C(CN1C(=O)S/C(=C\c2ccccc2)C1=O)NNC(=O)c1ccccc1O,21.8,0.0,-15.0,-0.8,0.4,.
Cc1ccc(-n2cccc2/C=C2\C(=N)N3N=C(c4ccco4)SC3=NC2=O)cc1,1.3,13.2,-14.0,0.3,-11.6,64.3*
O=C(CSC1=NCCN1)Nc1cccc(C(F)(F)F)c1,2.9,99.5*,-7.7,-1.2,-0.1,-3.6
COc1ccc(CNc2nc3ccccc3n2CCN2CCCCC2)cc1,32.6,96.8*,-1.4,4.6,2.3,8.6
OCc1cccc(-c2csc(C(O)(c3ccccc3)C(F)(F)F)n2)c1 (stereo unspecified),.,.,.,1.8,.,.
CC(=O)Nc1cccc(NC(=O)C(=O)NCC(c2ccco2)N2CCc3ccccc3C2)c1 (stereo unspecified),-83.2,2.0,0.0,3.5,.,.
O=C(Nc1cc(C(F)(F)F)ccc1N1CCCCC1)C1=COCCO1,.,.,.,-2.3,.,.
O=C(COC(=O)c1cccc(OC(F)F)c1)NCC1CCCO1 (stereo unspecified),8.9,-3.9,8.7,2.5,.,.
CC(=O)N1CCN(c2ccc(Nc3nc(C)nc4c3oc3ccccc34)cc2)CC1,10.5,96.2*,-1.4,-0.8,.,.
CN1CCc2nc(SCC(=O)Nc3ccc(Cl)cc3)c(C#N)cc2C1,4.4,99.5*,29.4,0.2,-2.5,.
COc1cc(O)c(C(CCN2CCCCC2)c2ccc(N(C)C)cc2)c(OC)c1 (stereo unspecified),21.8,98.3*,16.7,1.0,.,2.1
CCOC(=O)C1=C(O)/C(=C\c2ccc(OC)c(OC)c2)N=C1C,2.3,.,-5.3,3.3,1.4,4.2

# Screens from PubChem.
